In ChEMBL document CHEMBL5712892, “EZH1 and EZH2 promote skeletal growth by repressing inhibitors of chondrocyte proliferation and hypertrophy” (Nat Commun, 2016):
Activity calls are given as the source filed them. The calls are words filed in the database; no cut-off is given here.

Legend:
EZH1/2 (Mus musculus) [1] = molecular target: T1, EZH1/2 (Mus musculus) (UniProt Q61188+P70351); assay: Inhibition of Ezh1/2 in wild-type C57BL/6 mouse fetal metatarsal bone assessed as reduction in H3K27me3 expression at 2 microM by immunohistochemical analysis; format: tissue-based
In short: (§1)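 E18 wild-type C57BL/6 metatarsals cultured 3 days with DMSO or 2 µM UNC1999, added at start and refreshed day 2. Paraffin sections were proteinase K retrieved (100 µg ml-1, 30 min, room temperature) and peroxidase blocked. They were immunostained with anti-H3K27me2 or anti-H3K27me3 (1:1,000) by ABC/DAB.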

EZH1/2 (Mus musculus) [2] = molecular target: T1, EZH1/2 (Mus musculus); assay: Inhibition of Ezh1/2 in wild-type C57BL/6 mouse isolated primary chondrocytes assessed as reduction in cell proliferation at 2 uM by [3H]thymidine based liquid scintillation counting analysis; conditions: Primary chondrocyte
In short: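 Monolayer primary chondrocytes (2×10^5 per well) from 1-week-old wild-type mice were treated with DMSO or 2 µM UNC1999 from 16 h after plating. At 24 h after plating they were labelled with 1 µCi 3H-thymidine for 16 h, washed and collagenase-detached. Radioactivity was read by liquid scintillation counting; N = 6.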

EZH1/2 (Mus musculus) [3] = molecular target: T1, EZH1/2 (Mus musculus); assay: Inhibition of Ezh1/2 in wild-type C57BL/6 mouse isolated primary chondrocytes assessed as increase in Cdkn2a expression at 2 uM by RT-PCR analysis; format: cell-based; conditions: Primary chondrocyte
In short: (§2)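 Monolayer primary chondrocytes from 1-week-old wild-type mice received DMSO or UNC1999 (2 µM final) 16 h after plating. RNA was extracted and Cdkn2a and Cdkn2b mRNA quantified by real-time RT-PCR; N = 6.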

EZH1/2 (Mus musculus) [4] = molecular target: T1, EZH1/2 (Mus musculus); assay: Inhibition of Ezh1/2 in wild-type C57BL/6 mouse isolated primary chondrocytes assessed as increase in Cdkn2b expression at 2 uM by RT-PCR analysis; format: cell-based; conditions: Primary chondrocyte; in short: as §2
EZH1/2 (Mus musculus) [5] = molecular target: T1, EZH1/2 (Mus musculus); assay: Inhibition of Ezh1/2 in wild-type C57BL/6 mouse isolated primary chondrocytes transfected with Cdkn2a SiRNA assessed as reduction in cell proliferation at 2 uM measured after 24 hrs by [3H]thymidine based liquid scintillation counting analysis; conditions: Primary chondrocyte
In short: (§3)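 Primary chondrocytes (1×10^5 per well) from 1-week-old wild-type mice were hyaluronidase-treated (5 U ml-1, 6 h) at 40 h. They were then transfected with 40 pmol siRNA against Cdkn2a and/or Cdkn2b, or scrambled control, using Lipofectamine 2000. DMSO or 2 µM UNC1999 was added 16 h post-transfection. Proliferation was measured 24 h later by 3H-thymidine uptake and scintillation counting; N = 6.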

EZH1/2 (Mus musculus) [6] = molecular target: T1, EZH1/2 (Mus musculus); assay: Inhibition of Ezh1/2 in wild-type C57BL/6 mouse isolated primary chondrocytes transfected with Cdkn2b SiRNA assessed as reduction in cell proliferation at 2 uM measured after 24 hrs by [3H]thymidine based liquid scintillation counting analysis; conditions: Primary chondrocyte; in short: as §3
EZH1/2 (Mus musculus) [7] = molecular target: T1, EZH1/2 (Mus musculus); assay: Inhibition of Ezh1/2 in wild-type C57BL/6 mouse isolated primary chondrocyte monolayer culture assessed as increase in Igfbp3 expression at 2 uM by immunostaining analysis; format: cell-based
EZH1/2 (Mus musculus) [8] = molecular target: T1, EZH1/2 (Mus musculus); assay: Inhibition of Ezh1/2 in wild-type C57BL/6 mouse isolated primary chondrocyte monolayer culture assessed as increase in Igfbp5 expression at 2 uM by immunostaining analysis; format: cell-based
EZH1/2 (Mus musculus) [9] = molecular target: T1, EZH1/2 (Mus musculus); assay: Inhibition of Ezh1/2 in wild-type C57BL/6 mouse isolated primary chondrocyte pellets assessed as reduction in H3K27me2 level at 2 uM measured after 1 week by immunohistological staining based assay; format: cell-based; conditions: time 1.0 weeks
In short: (§4)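 Chondrocyte pellets (2.4×10^5 cells, from 1-week-old wild-type mice) were kept in 0.1% FBS medium with DMSO or 2 µM UNC1999 from 16 h, refreshed every other day, for 1 week. Sections were immunostained for H3K27me2 or H3K27me3 (1:1,000, proteinase K retrieval, DAB).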

EZH1/2 (Mus musculus) [10] = molecular target: T1, EZH1/2 (Mus musculus); assay: Inhibition of Ezh1/2 in wild-type C57BL/6 mouse isolated primary chondrocyte pellets assessed as reduction in H3K27me3 level at 2 uM measured after 1 week by immunohistological staining based assay; format: cell-based; conditions: time 1.0 weeks; in short: as §4
EZH1/2 (Mus musculus) [11] = molecular target: T1, EZH1/2 (Mus musculus); assay: Inhibition of Ezh1/2 in wild-type C57BL/6 mouse isolated primary chondrocyte pellets assessed as reduction in cell hypertrophy at 2 uM measured after 1 week by alcian blue staining based assay; conditions: time 1.0 weeks
In short: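 Wild-type chondrocyte pellets were cultured in 0.1% FBS medium with DMSO or 2 µM UNC1999 (from 16 h, refreshed every other day). Alcian blue-stained histological sections were examined for cell size at different time points, including 1 week.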

EZH1/2 (Mus musculus) [12] = molecular target: T1, EZH1/2 (Mus musculus); assay: Inhibition of Ezh1/2 in wild-type C57BL/6 mouse isolated primary chondrocyte pellets assessed as reduction in Col10a1 expression at 2 uM by RT-PCR analysis; format: cell-based
In short: (§5)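 Pellets of 2.4×10^5 primary chondrocytes from 1-week-old wild-type mice (400 g, 10 min) were cultured up to 4 weeks, switched to 0.1% FBS medium after 16 h. DMSO or UNC1999 (2 µM final) was added at 16 h and refreshed every other day. Col10a1, Ihh, Igfbp3 and Igfbp5 mRNA were measured by real-time RT-PCR at several time points; two-way ANOVA, N = 6.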

EZH1/2 (Mus musculus) [13] = molecular target: T1, EZH1/2 (Mus musculus); assay: Inhibition of Ezh1/2 in wild-type C57BL/6 mouse isolated primary chondrocyte pellets assessed as reduction in Ihh expression at 2 uM by RT-PCR analysis; format: cell-based; in short: as §5
EZH1/2 (Mus musculus) [14] = molecular target: T1, EZH1/2 (Mus musculus); assay: Inhibition of Ezh1/2 in wild-type C57BL/6 mouse isolated primary chondrocyte pellets assessed as increase in Igfbp5 expression at 2 uM by RT-PCR analysis; format: cell-based; in short: as §5
EZH1/2 (Mus musculus) [15] = molecular target: T1, EZH1/2 (Mus musculus); assay: Inhibition of Ezh1/2 in wild-type C57BL/6 mouse isolated primary chondrocyte pellets assessed as increase in Igfbp3 expression at 2 uM by RT-PCR analysis; format: cell-based; in short: as §5
EZH1/2 (Mus musculus) [16] = molecular target: T1, EZH1/2 (Mus musculus); assay: Inhibition of Ezh1/2 in wild-type C57BL/6 mouse fetal metatarsal bone assessed as reduction in H3K27me2 expression at 2 microM by immunohistochemical analysis; format: tissue-based; in short: as §1
EZH1/2 (Mus musculus) [17] = molecular target: T1, EZH1/2 (Mus musculus); assay: Inhibition of Ezh1/2 in wild-type C57BL/6 mouse fetal metatarsal bone assessed as reduction in hypertrophic cell size at 2 uM; format: tissue-based
In short: (§6)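 Fetal metatarsals (middle three) from E18 wild-type C57BL/6 mice cultured 3 days at 37 °C, 5% CO2 in α-MEM with 0.2% BSA, 0.1 mM β-glycerophosphate, 50 µg ml-1 ascorbic acid. DMSO or UNC1999 (2 µM), ± Igf1 100 ng ml-1, Igfbp3 50 nM or Igfbp5 50 nM, added at start and refreshed day 2. Hypertrophic cell heights averaged within a 100×100 µm area at HZ centre; N = 6.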

EZH1/2 (Mus musculus) [18] = molecular target: T1, EZH1/2 (Mus musculus); assay: Inhibition of Ezh1/2 in Igf1-treated wild-type C57BL/6 mouse fetal metatarsal bone assessed as reduction in hypertrophic cell size at 2 uM; format: tissue-based; in short: as §6
EZH1/2 (Mus musculus) [19] = molecular target: T1, EZH1/2 (Mus musculus); assay: Inhibition of Ezh1/2 in Igfbp3-treated wild-type C57BL/6 mouse fetal metatarsal bone assessed as reduction in hypertrophic cell size at 2 uM; format: tissue-based; in short: as §6
EZH1/2 (Mus musculus) [20] = molecular target: T1, EZH1/2 (Mus musculus); assay: Inhibition of Ezh1/2 in wild-type C57BL/6 mouse fetal metatarsal bone assessed as increase in Igfbp3 expression at 2 uM by immunostaining assay; format: tissue-based
EZH1/2 (Mus musculus) [21] = molecular target: T1, EZH1/2 (Mus musculus); assay: Inhibition of Ezh1/2 in wild-type C57BL/6 mouse fetal metatarsal bone assessed as increase in Igfbp5 expression at 2 uM by immunostaining assay; format: tissue-based
EZH1/2 (Mus musculus) [22] = molecular target: T1, EZH1/2 (Mus musculus); assay: Inhibition of Ezh1/2 in Igfbp5-treated wild-type C57BL/6 mouse fetal metatarsal bone assessed as reduction in hypertrophic cell size at 2 uM; format: tissue-based; in short: as §6

inhibition (EZH1/2 (Mus musculus) [1]): Active
inhibition (EZH1/2 (Mus musculus) [2]): Active
inhibition (EZH1/2 (Mus musculus) [3]): Active
inhibition (EZH1/2 (Mus musculus) [4]): Active
inhibition (EZH1/2 (Mus musculus) [5]): inactive
inhibition (EZH1/2 (Mus musculus) [6]): inactive
inhibition (EZH1/2 (Mus musculus) [7]): Active
inhibition (EZH1/2 (Mus musculus) [8]): inactive
inhibition (EZH1/2 (Mus musculus) [9]): Active
inhibition (EZH1/2 (Mus musculus) [10]): Active
inhibition (EZH1/2 (Mus musculus) [12]): Active
inhibition (EZH1/2 (Mus musculus) [13]): Active
inhibition (EZH1/2 (Mus musculus) [14]): Active
inhibition (EZH1/2 (Mus musculus) [15]): inactive
inhibition (EZH1/2 (Mus musculus) [16]): Active
inhibition (EZH1/2 (Mus musculus) [20]): Active
inhibition (EZH1/2 (Mus musculus) [21]): Active
SMILES: CCCc1cc(C)[nH]c(=O)c1CNC(=O)c1cc(-c2ccc(N3CCN(C(C)C)CC3)nc2)cc2c1cnn2C(C)C
inhibition (EZH1/2 (Mus musculus) [11]): Active
inhibition (EZH1/2 (Mus musculus) [17]): Active
inhibition (EZH1/2 (Mus musculus) [18]): inactive
inhibition (EZH1/2 (Mus musculus) [19]): Active
inhibition (EZH1/2 (Mus musculus) [22]): Active
